According to ChEMBL document CHEMBL1124837, “5-Hydroxytryptamine (5-HT3) receptor antagonists. 1. Indazole and indolizine-3-carboxylic acid derivatives” (J Med Chem, 1990):

What follows are compounds tested against Serotonin 3 (5-HT3) receptor (Rattus norvegicus) (UniProt P35563+Q9JJ16) (assay: Inhibition of 5-HT evoked reflex bradycardia in rat.).
Type: functional, organism-based
Method in brief: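 Anesthetized rats (260–290 g; urethane 1.25 g/kg ip) with blood pressure and heart rate recorded. A submaximal 5-HT dose (6 μg/kg iv) was given repeatedly and heart-rate changes were quantified. Test agents were given iv before 5-HT. ID50 is the dose cutting the 5-HT-evoked response to 50% of control.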
`CN1[C@@H]2CC[C@H]1C[C@@H](OC(=O)c1c[nH]c3ccccc13)C2` gave an ID50 of 1.4 µg/kg.
With `CCn1nc(C(=O)NC2CC3CCCC(C2)N3C)c2ccccc21` (stereo not drawn) the ID50 was 0.6 µg/kg.
In the case of `CN1C2CCC1CC(NC(=O)c1cc(-c3ccccc3)c3ccccn13)C2` (stereo not drawn), the ID50 is reported as 4.7 µg/kg.
In the case of `CN1C2CCC1CC(NC(=O)c1ccc3ccccn13)C2` (stereo not drawn), the ID50 is reported as > 10 µg/kg.
`CN1C2CCCC1CC(NC(=O)c1[nH]nc3ccc(F)cc13)C2` (stereo not drawn) gave an ID50 of 1 µg/kg.
`CN1C2CCCC1CC(NC(=O)c1nn(C)c3ccccc13)C2` (stereo not drawn) was tested, and the ID50 was 2 µg/kg.
In the case of `CN1C2CCC1CC(OC(=O)c1nn(C)c3ccccc13)C2` (stereo not drawn), the ID50 is reported as 1.4 µg/kg.
Work on `Cc1cc(C(=O)NC2CC3CCC(C2)N3C)n2ccccc12` (stereo not drawn) yielded an ID50 of 1.6 µg/kg.
With `CCc1nc(C(=O)NC2CC3CCCC(C2)N3C)c2ccccn12` (stereo not drawn) the ID50 was 0.5 µg/kg.
`CN1C2CCC1CC(OC(=O)c1[nH]nc3ccccc13)C2` (stereo not drawn) was tested, and the ID50 was 5.3 µg/kg.
`CCc1cc(C(=O)NC2CC3CCC(C2)N3C)n2ccccc12` (stereo not drawn) was tested, and the ID50 was 1 µg/kg.
`CN1C2CCC1CC(NC(=O)c1n[nH]c3ccccc13)C2` (stereo not drawn) showed an ID50 of 1.2 µg/kg.
In the case of `CN1C2CCCC1CC(NC(=O)c1c3ccccc3nn1C)C2` (stereo not drawn), the ID50 is reported as > 100 µg/kg.
With `Cc1nccn1CC1CCc2c(c3ccccc3n2C)C1=O` (stereo not drawn) the ID50 was 3.6 µg/kg.
`CN1C2CCCC1CC(NC(=O)c1[nH]nc3ccccc13)C2` (stereo not drawn) showed an ID50 of 1.1 µg/kg.
With `CN1C2CCCC1CC(NC(=O)c1cn(C)c3ccccc13)C2` (stereo not drawn) the ID50 was 6.8 µg/kg.
`CN1C2CCCC1CC(NC(=O)c1[nH]nc3ccc(Cl)cc13)C2` (stereo not drawn) gave an ID50 of 12.4 µg/kg.
For `CCc1nc(C(=O)NC2CC3CCC(C2)N3C)c2ccccn12` (stereo not drawn), the ID50 was 1 µg/kg.
